According to ChEMBL document CHEMBL1132406, “Synthesis and structure-activity relationships of phenylenebis(methylene)-linked bis-azamacrocycles that inhibit HIV-1 and HIV-2 replication by antagonism of the chemokine receptor CXCR4” (J Med Chem, 1999):
pEC50, pIC50: −log10 of the molar value.

Legend:
[1] = tested on: Human immunodeficiency virus 1; experiment: Antiviral effective concentration for Inhibitory activity on HIV-1(IIIB) replication in MT-4 cells; type: functional, organism-based; conditions: Human immunodeficiency virus 1, MT4
How it was run: (§1)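 MT-4 cells infected at MOI 0.01 (100 × CCID50) with HIV-1 (IIIB) or HIV-2 (ROD) in presence of graded compound concentrations; antiviral and cytotoxicity run in parallel, CC50 on mock-infected cells. After 5 days of growth, viable cells counted by MTT colorimetry. EC50 = concentration protecting 50% of infected cells from cytopathicity; values averaged over several experiments.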

MT4 = experiment: 50% cytotoxic concentration was tested against HIV infected MT-4 cells; type: functional; conditions: Homo sapiens, in the assay text read “mock-infected” for “HIV infected”; how it was run: as §1
[2] = tested on: Human immunodeficiency virus 2; experiment: Antiviral effective concentration for Inhibitory activity on HIV-2(ROD) replication in MT-4 cells; type: functional, organism-based; conditions: Human immunodeficiency virus 2, MT4; how it was run: as §1
[3] = molecular target: C-X-C chemokine receptor type 4 (Homo sapiens, UniProt P61073); experiment: Inhibitory activity against CXCR4-specific monoclonal antibody 12G5 (mAb-12G5) binding to human chemokinin receptor CXCR4 in lymphocytic SUP-T1 cells; type: cell-based
Sequence of C-X-C chemokine receptor type 4 (P61073 whole entry): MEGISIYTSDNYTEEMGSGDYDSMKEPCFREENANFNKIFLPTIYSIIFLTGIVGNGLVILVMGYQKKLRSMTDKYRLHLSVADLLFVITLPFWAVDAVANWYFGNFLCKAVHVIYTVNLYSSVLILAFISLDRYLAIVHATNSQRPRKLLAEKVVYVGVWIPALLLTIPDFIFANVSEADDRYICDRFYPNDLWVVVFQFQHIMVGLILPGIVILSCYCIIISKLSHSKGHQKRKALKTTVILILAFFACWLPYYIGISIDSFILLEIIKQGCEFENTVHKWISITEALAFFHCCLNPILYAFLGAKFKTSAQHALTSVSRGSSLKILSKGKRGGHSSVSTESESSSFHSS
How it was run: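 SUP-T1 cells preincubated with compound or PBS 15 min at room temperature, washed, then exposed to CXCR4 mAb 12G5 for 30 min, washed, stained with FITC goat anti-mouse antibody for 30 min at room temperature. Flow cytometry measured percent positive cells and MFI; inhibition derived from MFI, IC50 calculated.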

| Compound | pEC50 [1] | pEC50 [2] | pIC50 [3] | CC50 (MT4) [µM] |
| --- | --- | --- | --- | --- |
| c1cc(CN2CCCNCc3cncc(n3)CNCCC2)ccc1CN1CCCNCc2cncc(n2)CNCCC1 | 4.51 | 4.68 | < 4.46 | 209 |
| COc1cc2nc(c1)CNCCCN(Cc1ccc(CN3CCCNCc4cc(OC)cc(n4)CNCCC3)cc1)CCCNC2 | 5.51 | 5.07 |  | 216 |
| c1cc2nc(c1)CCNCCN(Cc1ccc(CN3CCNCCc4cccc(n4)CCNCC3)cc1)CCNCC2 | 9.10 | 8.80 | 9.00 | 194 |
| c1cc2nc(c1)CNCCCN(Cc1ccc(CN3CCCNCc4cccc(n4)CNCCC3)cc1)CCCNC2 | 6.27 |  |  | 199 |
| c1ccc(-c2cc3nc(c2)CNCCCN(Cc2ccc(CN4CCCNCc5cc(-c6ccccc6)cc(n5)CNCCC4)cc2)CCCNC3)cc1 | 5.76 |  |  | 19.3 |
| c1cc(CN2CCCNCCNCCCNCC2)ccc1CN1CCCNCCNCCCNCC1 |  |  |  | > 421 |
| Oc1cc2nc(c1)CNCCCN(Cc1ccc(CN3CCCNCc4cc(O)cc(n4)CNCCC3)cc1)CCCNC2 | 3.76 | 3.70 | < 4.46 | 200 |
| Clc1cc2nc(c1)CNCCCN(Cc1ccc(CN3CCCNCc4cc(Cl)cc(n4)CNCCC3)cc1)CCCNC2 | 6.12 | 6.12 | 5.24 | 17.8 |
| c1cc2nc(c1)CNCCN(Cc1ccc(CN3CCNCc4cccc(n4)CNCC3)cc1)CCNC2 | 6.28 | 6.90 | 5.36 | 8.5 |
| c1cc(CN2CCCNCCOCCNCCC2)ccc1CN1CCCNCCOCCNCCC1 | 5.35 |  |  | > 244 |
| c1cc(CN2CCNCc3cccc(n3)CNCC2)cc(CN2CCNCc3cccc(n3)CNCC2)c1 | 7.01 | 8.60 |  | 30 |

The next lines start with results.

| pEC50 [1] | pEC50 [2] | pIC50 [3] | Compound | CC50 (MT4) [µM] |
| --- | --- | --- | --- | --- |
| 5.02 |  | < 4.46 | c1cc(CN2CCCNCCCCCNCCC2)ccc1CN1CCCNCCCCCNCCC1 | 133 |
| 5.10 |  |  | c1cc2cc(c1)CNCCCN(Cc1ccc(CN3CCCNCc4cccc(c4)CNCCC3)cc1)CCCNC2 | 133 |
| < 3.44 | < 3.44 | < 4.46 | c1cc(CN2CCCOCCOCCCNCC2)ccc1CN1CCCOCCOCCCNCC1 | > 363 |
| 7.47 | 7.37 | 7.17 | c1cc(CN2CCCNCCNCCNCCC2)ccc1CN1CCCNCCNCCNCCC1 | > 421 |
| 6.38 | 5.92 |  | c1cc2nc(c1)CCNCCCN(Cc1ccc(CN3CCCNCCc4cccc(n4)CCNCCC3)cc1)CCCNCC2 | 142 |
| < 5.17 | < 5.17 | < 4.46 | c1cc(CN2CCCSCCSCCCNCC2)ccc1CN1CCCSCCSCCCNCC1 | 6.8 |
